ChEMBL document CHEMBL1138247 (J Med Chem, 2007)
Each block holds one compound with its values, some of them ahead of it.

Key:
[1] = Partition coefficient, log P of the compound; assay type: physicochemical; conditions: octanol/water
Summary of the method: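 logP extrapolated from reverse-phase HPLC retention time converted to capacity factor k, against a standard calibration curve built from compounds of known logP.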

Integrin alpha-4/beta-1 = Integrin alpha-4/beta-1 (Homo sapiens, UniProt P05556+P13612); test: Inhibition of integrin alpha4beta1 receptor-mediated human Molt-4 cell adhesion to CS1 peptide; assay type: cell-based
Sequence of Integrin alpha-4/beta-1 (P05556 whole entry): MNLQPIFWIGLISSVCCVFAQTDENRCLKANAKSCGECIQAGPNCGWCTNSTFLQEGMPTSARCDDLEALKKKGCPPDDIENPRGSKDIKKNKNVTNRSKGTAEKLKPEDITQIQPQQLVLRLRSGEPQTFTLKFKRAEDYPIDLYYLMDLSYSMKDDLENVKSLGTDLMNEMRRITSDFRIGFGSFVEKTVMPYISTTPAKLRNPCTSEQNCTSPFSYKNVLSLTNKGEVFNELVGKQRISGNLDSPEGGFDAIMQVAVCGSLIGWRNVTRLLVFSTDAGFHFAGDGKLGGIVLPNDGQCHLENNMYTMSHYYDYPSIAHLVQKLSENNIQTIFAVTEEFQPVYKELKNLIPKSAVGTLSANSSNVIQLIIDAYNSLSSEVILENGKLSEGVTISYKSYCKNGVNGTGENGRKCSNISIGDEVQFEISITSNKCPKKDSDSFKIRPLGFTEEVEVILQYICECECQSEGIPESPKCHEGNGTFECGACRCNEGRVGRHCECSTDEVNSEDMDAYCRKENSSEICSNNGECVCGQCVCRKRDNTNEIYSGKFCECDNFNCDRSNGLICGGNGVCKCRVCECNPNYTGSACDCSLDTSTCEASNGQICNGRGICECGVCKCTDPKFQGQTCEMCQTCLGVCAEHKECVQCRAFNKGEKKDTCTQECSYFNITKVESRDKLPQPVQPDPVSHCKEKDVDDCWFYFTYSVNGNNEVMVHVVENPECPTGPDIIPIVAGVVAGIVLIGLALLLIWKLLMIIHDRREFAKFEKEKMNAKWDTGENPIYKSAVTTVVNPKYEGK
Sequence of Integrin alpha-4/beta-1 (P13612 whole entry): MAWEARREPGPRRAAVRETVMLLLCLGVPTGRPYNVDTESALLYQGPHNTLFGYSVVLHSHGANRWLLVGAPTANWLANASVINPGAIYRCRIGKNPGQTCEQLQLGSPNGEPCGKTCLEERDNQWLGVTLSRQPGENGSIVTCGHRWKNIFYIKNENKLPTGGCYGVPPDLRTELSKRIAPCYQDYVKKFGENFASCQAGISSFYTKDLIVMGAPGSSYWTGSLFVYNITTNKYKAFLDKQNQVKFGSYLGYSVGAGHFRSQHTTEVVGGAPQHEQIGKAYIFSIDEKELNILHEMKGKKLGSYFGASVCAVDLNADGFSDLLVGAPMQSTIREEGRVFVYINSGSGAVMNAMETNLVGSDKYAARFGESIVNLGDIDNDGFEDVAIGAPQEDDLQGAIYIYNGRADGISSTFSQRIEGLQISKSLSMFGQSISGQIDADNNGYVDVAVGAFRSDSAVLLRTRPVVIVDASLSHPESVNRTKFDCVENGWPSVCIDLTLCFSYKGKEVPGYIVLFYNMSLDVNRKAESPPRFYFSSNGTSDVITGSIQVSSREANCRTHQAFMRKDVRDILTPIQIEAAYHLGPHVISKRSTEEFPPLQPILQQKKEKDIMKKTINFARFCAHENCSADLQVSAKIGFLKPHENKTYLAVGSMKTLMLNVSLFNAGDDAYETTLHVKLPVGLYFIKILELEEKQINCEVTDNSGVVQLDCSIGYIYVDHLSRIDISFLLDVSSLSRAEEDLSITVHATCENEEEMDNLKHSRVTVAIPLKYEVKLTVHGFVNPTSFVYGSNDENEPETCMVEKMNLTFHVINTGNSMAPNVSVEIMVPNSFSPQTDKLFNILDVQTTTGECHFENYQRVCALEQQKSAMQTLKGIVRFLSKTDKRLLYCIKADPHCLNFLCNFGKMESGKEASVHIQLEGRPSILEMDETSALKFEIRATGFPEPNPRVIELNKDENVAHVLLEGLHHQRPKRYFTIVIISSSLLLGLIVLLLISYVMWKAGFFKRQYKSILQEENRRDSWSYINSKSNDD

Compound: NC(=O)C1(NC(=O)[C@@H](CCCC(=O)O)NC(=O)[C@@H](CCCCNC(=O)/C=C/c2cccnc2)NC(=O)Cc2ccc(Nc3nc4cc(Br)ccc4[nH]3)cc2)CCCCC1
logP [1]: 1.96
IC50 (Integrin alpha-4/beta-1): 340 nM

Compound: NC(=O)C1(NC(=O)[C@@H](CCCC(=O)O)NC(=O)[C@@H](CCCCNC(=O)/C=C/c2cccnc2)NC(=O)CCc2ccc(Nc3nc4ccccc4[nH]3)cc2)CCCCC1
logP [1]: 2.8
IC50 (Integrin alpha-4/beta-1): 344 nM

Compound: NC(=O)C1(NC(=O)[C@@H](CCCC(=O)O)NC(=O)[C@@H](CCCCNC(=O)/C=C/c2cccnc2)NC(=O)Cc2ccc(Nc3nc4ccccc4[nH]3)cc2)CCCCC1
logP [1]: 2.23
IC50 (Integrin alpha-4/beta-1): 0.305 nM

Compound: CC(C(=O)N[C@H](CCCCNC(=O)/C=C/c1cccnc1)C(=O)N[C@H](CCCC(=O)O)C(=O)NC1(C(N)=O)CCCCC1)c1ccc(Nc2nc3ccccc3[nH]2)cc1 (stereo partly specified)
logP [1]: 2.63
IC50 (Integrin alpha-4/beta-1): 444 nM

Compound: Cc1cccc2[nH]c(Nc3ccc(CC(=O)N[C@H](CCCCNC(=O)/C=C/c4cccnc4)C(=O)N[C@H](CCCC(=O)O)C(=O)NC4(C(N)=O)CCCCC4)cc3)nc12
logP [1]: 2.58
IC50 (Integrin alpha-4/beta-1): 27.5 nM

Continued by falling IC50 (Integrin alpha-4/beta-1), values first:

logP [1]: 1.86
IC50 (Integrin alpha-4/beta-1): 655 nM
Compound: Cc1cccc2[nH]c(Nc3ccc(C(=O)N[C@H](CCCCNC(=O)/C=C/c4cccnc4)C(=O)N[C@H](CCCC(=O)O)C(=O)NC4(C(N)=O)CCCCC4)cc3)nc12

logP [1]: 1.83
IC50 (Integrin alpha-4/beta-1): 420 nM
Compound: NC(=O)C1(NC(=O)[C@@H](CCCC(=O)O)NC(=O)[C@@H](CCCCNC(=O)/C=C/c2cccnc2)NC(=O)c2ccc(Nc3nc4ccccc4[nH]3)cc2)CCCCC1

logP [1]: 2.12
IC50 (Integrin alpha-4/beta-1): 186 nM
Compound: NC(=O)C1(NC(=O)[C@@H](CCCC(=O)O)NC(=O)[C@@H](CCCCNC(=O)/C=C/c2cccnc2)NC(=O)c2cccc(Nc3nc4ccccc4[nH]3)c2)CCCCC1
